The source made the active and inactive calls. The calls are words filed in the database; no cut-off is given here.
Columns and labels:
[1] = tested on: Plasmodium falciparum; experiment: Antimalarial activity against chloroquine-sensitive Plasmodium falciparum 3D7 infected in human erythrocytes assessed as inhibition of parasite growth after 72 hrs by SYBR Green I method; format: functional, organism-based; details: 3D7, 72 h
How it was run: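 P. falciparum 3D7 grown in human erythrocytes (2% hematocrit) in RPMI1640 with Hepes, hypoxanthine, glucose, bicarbonate and Albumax I under 5% CO2/5% O2/90% N2. 10 mM DMSO stocks, 3-fold serial dilutions. Quadruplicate wells at 0.5% parasitemia, 0.1% DMSO final, 72 h at 37 °C. SYBR Green I lysis buffer added, 1 h dark, fluorescence 497/520. IC50 by four-parameter logistic fit.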

[2] = tested on: HepG2; experiment: Cytotoxicity against human HepG2 cells assessed as inhibition of cell viability after 72 hrs by PrestoBlue Cell Viability Reagent based assay; details: HepG2, 72 h
How it was run: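 HepG2 kept in DMEM with 10% FBS and L-glutamine on poly-D-lysine at 37 °C, 5% CO2. Seeded 10,000 cells/well, allowed to adhere at least 4 h, then exposed to compound for 72 h. PrestoBlue added for 30 min at 37 °C, fluorescence Ex 560/Em 590 nm. IC50 by nonlinear regression.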

[3] = tested on: Plasmodium; experiment: Inhibition of Plasmodium plamepsin 2 using EDANS-CO-CH2-CH2-CO-ALERMFLSFP-Dap(DABCYL)OH as substrate up to 10 uM after 60 mins by fluorescence assay
How it was run: (§1)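 Recombinant PM-2 or PM-4, purified and activated at 0.3 mg/ml in pH 4.5 citrate, 0.1% Tween-20, 50 mM DTT for 40 min at RT. Then diluted in 50 mM sodium acetate pH 4.7, 0.01% Tween-20. Serially diluted compounds added, followed by peptide substrate at 20 μM final. Run 60 min at RT, fluorescence Ex/Em 360/535 nm. IC50 derived from the curve.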

[4] = tested on: Rattus norvegicus; experiment: Oral bioavailability in Sprague-Dawley rat at 5 mg/kg by LC-MS analysis; format: ADME, organism-based; details: in vivo
[5] = target: Cathepsin D (Homo sapiens) (UniProt P07339); experiment: Inhibition of human recombinant cathepsin D using Mca-PLGL-Dpa-AR-NH2 as substrate up to 10 uM by FRET assay
Chain of Cathepsin D (Homo sapiens) (P07339 65-162 limits assumed): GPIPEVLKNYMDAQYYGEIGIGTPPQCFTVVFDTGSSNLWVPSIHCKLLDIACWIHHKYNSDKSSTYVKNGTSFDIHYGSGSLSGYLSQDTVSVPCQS
Chain of Cathepsin D (Homo sapiens) (P07339 169-412 limits assumed): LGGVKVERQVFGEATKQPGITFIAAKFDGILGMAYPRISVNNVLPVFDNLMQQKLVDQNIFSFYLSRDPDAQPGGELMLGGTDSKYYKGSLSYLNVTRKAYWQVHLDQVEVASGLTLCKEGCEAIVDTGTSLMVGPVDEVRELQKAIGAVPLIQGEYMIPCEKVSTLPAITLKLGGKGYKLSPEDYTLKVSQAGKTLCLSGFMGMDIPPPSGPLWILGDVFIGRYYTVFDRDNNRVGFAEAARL
How it was run: (§2)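 Recombinant human cathepsin D at 20 ng/µl and cathepsin E at 1 ng/µl, each activated 30 min at RT in 0.1 M NaOAc, 0.2 M NaCl, pH 3.5. FRET substrate added at 20 uM final. Run 60 min at RT, time-resolved fluorescence Ex/Em 360/460 nm. IC50 by nonlinear regression.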

[6] = target: Beta-secretase 1 (Homo sapiens) (UniProt P56817); experiment: Inhibition of human recombinant BACE1 using Mca-SEVNLDAEFRK(Dnp)RR-NH2 as substrate up to 10 uM by FRET assay
Chain of Beta-secretase 1 (Homo sapiens) (P56817 whole entry): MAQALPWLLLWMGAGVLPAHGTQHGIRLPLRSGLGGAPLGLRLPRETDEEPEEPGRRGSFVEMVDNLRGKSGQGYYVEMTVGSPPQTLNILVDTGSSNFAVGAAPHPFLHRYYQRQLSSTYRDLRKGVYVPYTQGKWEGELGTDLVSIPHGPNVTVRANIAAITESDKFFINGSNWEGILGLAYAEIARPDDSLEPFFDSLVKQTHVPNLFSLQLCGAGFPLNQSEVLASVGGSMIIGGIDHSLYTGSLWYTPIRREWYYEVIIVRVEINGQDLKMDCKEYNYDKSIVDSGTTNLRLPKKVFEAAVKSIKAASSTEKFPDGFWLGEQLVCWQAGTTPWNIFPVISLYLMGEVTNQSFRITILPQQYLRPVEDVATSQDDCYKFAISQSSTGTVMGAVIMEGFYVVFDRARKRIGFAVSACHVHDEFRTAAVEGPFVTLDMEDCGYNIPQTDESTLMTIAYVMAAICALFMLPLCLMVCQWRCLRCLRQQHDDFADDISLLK
How it was run: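 Recombinant human BACE1 at 20 ng/µl, activated 15 min at RT in 100 mM sodium acetate pH 4.0. FRET substrate added at 20 uM final. Run 60 min at RT, time-resolved fluorescence Ex/Em 360/460 nm. IC50 by nonlinear regression.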

[7] = Selectivity index, ratio of IC50 for human HepG2 cells to IC50 for chloroquine-sensitive Plasmodium falciparum 3D7 infected in human erythrocytes; format: toxicity, cell-based; details: read-out: Ratio IC50
[8] = tested on: Plasmodium; experiment: Inhibition of Plasmodium plamepsin 4 using EDANS-CO-CH2-CH2-CO-ALERMFLSFP-Dap(DABCYL)OH as substrate up to 10 uM after 60 mins by fluorescence assay; how it was run: as §1
[9] = tested on: Liver microsome; experiment: Half-life in human liver microsomes at 1 uM by LC-MS/MS analysis; format: ADME
How it was run: (§3)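 Compound at 1 μM with liver microsomes (mouse, rat or human), 1.2 mM NADPH, 3.3 mM MgCl2, 100 mM potassium phosphate pH 7.4, at 37 °C. Aliquots taken at 0, 5, 10, 20 and 30 min and quenched in ice-cold acetonitrile with internal standard. Centrifuged supernatant run by LC-MS/MS. Half-life from analyte/internal standard peak-area ratios.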

[10] = tested on: Liver; experiment: Half-life in mouse liver microsomes at 1 uM by LC-MS/MS analysis; format: ADME; how it was run: as §3
[11] = tested on: Liver microsome; experiment: Half-life in rat liver microsomes at 1 uM by LC-MS/MS analysis; format: ADME; how it was run: as §3
[12] = Half-life in Sprague-Dawley rat at 1 mg/kg, iv and 5 mg/kg, po by LC-MS analysis; format: ADME, organism-based; details: in vivo
[13] = tested on: Plasmodium falciparum; experiment: Antimalarial activity against multidrug-resistant Plasmodium falciparum Dd2 infected in human erythrocytes assessed as inhibition of parasite growth after 72 hrs by SYBR Green I method; format: functional, organism-based; details: Dd2, 72 h
How it was run: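 SYBR Green I growth assay in human erythrocytes. DMSO stocks (10 mM), 3-fold serial dilutions, then diluted 500-fold into medium and added in quadruplicate. Final conditions: 2% hematocrit, 0.5% parasitemia, 0.1% DMSO. Incubated 72 h at 37 °C. Lysis buffer with SYBR Green I added, 1 h at room temperature in the dark. Fluorescence read at 497/520 nm. IC50 from four-parameter logistic nonlinear regression.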

[14] = target: T1, Cathepsin E (Homo sapiens) (UniProt P14091); experiment: Inhibition of human recombinant cathepsin E using Mca-PLGL-Dpa-AR-NH2 as substrate up to 10 uM by FRET assay; how it was run: as §2
T1 sequence (whole entry): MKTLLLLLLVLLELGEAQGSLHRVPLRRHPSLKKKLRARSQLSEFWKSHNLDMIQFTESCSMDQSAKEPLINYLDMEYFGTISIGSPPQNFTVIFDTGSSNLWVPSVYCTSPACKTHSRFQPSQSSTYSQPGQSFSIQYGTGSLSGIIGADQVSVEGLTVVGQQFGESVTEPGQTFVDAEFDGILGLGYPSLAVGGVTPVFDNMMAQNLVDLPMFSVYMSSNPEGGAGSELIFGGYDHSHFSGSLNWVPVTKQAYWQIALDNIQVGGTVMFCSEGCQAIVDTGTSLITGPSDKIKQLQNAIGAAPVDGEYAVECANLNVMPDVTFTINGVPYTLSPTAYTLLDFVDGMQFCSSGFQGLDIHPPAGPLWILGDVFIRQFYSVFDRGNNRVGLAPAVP

[15] = tested on: Rattus norvegicus; experiment: Volume of distribution in Sprague-Dawley rat at 1 mg/kg, iv and 5 mg/kg, po by LC-MS analysis; format: ADME, organism-based; details: in vivo

SMILES | IC50 [1] [µM] | other results
CCN1C(=O)N(Cc2ccc(C#N)cc2)C2(CCN(Cc3cc(Cl)ccc3O)CC2)C1=O | 1.5 | –
CCN1C(=O)N(CCC(C)C)C2(CCN(Cc3cccc4cc[nH]c34)CC2)C1=O | 3.4 | –
CCN1C(=O)N(CCC(C)C)C2(CCNCC2)C1=O | > 10 | –
CCN1C(=O)N(CCC(C)C)C2(CCN(Cc3cc(Cl)cc(Cl)c3O)CC2)C1=O | 0.46 | –
CCN1C(=O)N(CC)C2(CCN(Cc3cc(Cl)ccc3O)CC2)C1=O | 6.7 | –
CCN1C(=O)N(CCC(C)C)C2(CCN(Cc3ccc(O)c(Cl)c3)CC2)C1=O | 2.6 | –
CCN1C(=O)N(CCC(C)C)C2(CCN(Cc3ccc(Cl)cc3O)CC2)C1=O | 2.1 | IC50 [2]: > 50 µM
CCN1C(=O)N(CCC(C)C)C2(CCN(CCCO)CC2)C1=O | > 10 | –
CCN1C(=O)N(CCC(C)C)C2(CCN(Cc3ccccn3)CC2)C1=O | > 10 | –
CC(C)CCN1C(=O)N(C(C)C)C(=O)C12CCN(Cc1cc(Cl)ccc1O)CC2 | 0.11 | –
CCN1C(=O)N(CCC(C)C)C2(CCN(Cc3cccc(OC)c3O)CC2)C1=O | 6 | –
CCN1C(=O)N(Cc2ccc(C(F)(F)F)cc2)C2(CCN(Cc3cc(Cl)ccc3O)CC2)C1=O | 0.23 | –
CCN1C(=O)N(CCC(C)C)C2(CCN(Cc3cccc4cccnc34)CC2)C1=O | > 10 | –
CCN1C(=O)N(CCC(C)C)C2(CCN(Cc3cc(-c4ccccc4)ccc3O)CC2)C1=O | 0.29 | IC50 [2]: > 50 µM
CCN1C(=O)N(CCC(C)C)C2(CCN(Cc3cc(OC)ccc3O)CC2)C1=O | 0.56 | –
CCN1C(=O)N(CCC(C)C)C2(CCN(Cc3cc(F)ccc3O)CC2)C1=O | 1.4 | –
CCN1C(=O)N(CCC(C)C)C2(CCN(Cc3cccc(Cl)c3O)CC2)C1=O | 1.1 | –
CCN1C(=O)N(CCC(C)C)C2(CCN(Cc3cc(O)cc(Cl)c3)CC2)C1=O | 0.76 | –
CCN1C(=O)N(CCC(C)C)C2(CCN(Cc3cccnc3N)CC2)C1=O | > 10 | –
CC(C)CCN1C(=O)N(CCCc2ccncc2)C(=O)C12CCN(Cc1cc(Cl)ccc1O)CC2 | 0.61 | –
CCN1C(=O)N(CCC(C)C)C2(CCN(Cc3cc(Cl)cnc3N)CC2)C1=O | > 10 | –

SMILES | IC50 [1] [µM] | other results
CCN1C(=O)N(CCC(C)C)C2(CCN(Cc3cc(Br)ccc3O)CC2)C1=O | 0.21 | –
CCN1C(=O)N(CCc2ccccc2)C2(CCN(Cc3cc(Cl)ccc3O)CC2)C1=O | 0.29 | –
CCN1C(=O)N(CCC(C)C)C2(CCN(Cc3ccc(OC)cc3OC)CC2)C1=O | 7.6 | –
CCN1C(=O)NC2(CCN(Cc3cc(Cl)ccc3O)CC2)C1=O | > 10 | –
CCN1C(=O)N(Cc2ccc(OC)cc2)C2(CCN(Cc3cc(Cl)ccc3O)CC2)C1=O | 0.56 | –
CC(C)CCN1C(=O)N(Cc2cccnc2)C(=O)C12CCN(Cc1cc(Cl)ccc1O)CC2 | 0.84 | –
CCN1C(=O)N(CCC(C)C)C2(CCN(Cc3ccc(OC)cc3O)CC2)C1=O | 0.94 | –
CCN1C(=O)N(CCC(C)C)C2(CCN(Cc3c(O)cccc3Cl)CC2)C1=O | 0.41 | –
CCN1C(=O)N(CCC(C)C)C2(CCN(Cc3cc(Cl)ccc3O)CC2)C1=O | 0.22 | inhibition [3]: inactive; F [4]: 10%; inhibition [5]: inactive; inhibition [6]: inactive; IC50 [2]: 37 µM; selectivity ratio [7]: > 100; inhibition [8]: inactive; t1/2 [9]: 9 min; t1/2 [10]: 4 min; t1/2 [11]: 3 min; half-life [12]: 16.8 min; IC50 [13]: 0.22 µM; inhibition [14]: inactive; Vd [15]: 3.7 L/kg
CCN1C(=O)N(C2CCCC2)C2(CCN(Cc3cc(Cl)ccc3O)CC2)C1=O | 0.43 | –
CCN1C(=O)N(CCC(C)C)C2(CCN(Cc3cccc(Cl)c3)CC2)C1=O | 14 | –
CC(C)CCN1C(=O)NC(=O)C12CCN(Cc1cc(Cl)ccc1O)CC2 | > 10 | –
CCN1C(=O)N(CCC(C)C)C2(CCN(Cc3cc(C)ccc3O)CC2)C1=O | 0.88 | –
CCN1C(=O)N(CCC(C)C)C2(CCN(Cc3ccccc3O)CC2)C1=O | 1.1 | –
CCN1C(=O)N(CCC(C)C)C2(CCN(Cc3cc(Cl)c(Cl)cc3O)CC2)C1=O | 0.09 | inhibition [3]: inactive; inhibition [5]: inactive; inhibition [6]: inactive; IC50 [2]: > 50 µM; selectivity ratio [7]: > 500; inhibition [8]: inactive; inhibition [14]: inactive
CCN1C(=O)N(c2ccccc2)C2(CCN(Cc3cc(Cl)ccc3O)CC2)C1=O | 3.6 | –
CCN1C(=O)N(Cc2ccccc2)C2(CCN(Cc3cc(Cl)ccc3O)CC2)C1=O | 0.56 | –
CCN1C(=O)N(CCC(C)C)C2(CCN(C(=O)c3cc(Cl)ccc3O)CC2)C1=O | > 10 | –
CCN1C(=O)N(CCC(C)C)C2(CCN(Cc3cccc(OC)c3)CC2)C1=O | 16 | –
CCN1C(=O)N(CCC(C)C)C2(CCN(C(=O)c3ccccn3)CC2)C1=O | > 10 | –
CCN1C(=O)N(CCC(C)C)C2(CCN(Cc3c(O)ccc(Cl)c3Cl)CC2)C1=O | 0.28 | –

— ChEMBL document CHEMBL3603824, “Evaluation of spiropiperidine hydantoins as a novel class of antimalarial agents” (Bioorg Med Chem, 2015)
